Test results reported in ChEMBL document CHEMBL4411293, “Development of alkyl glycerone phosphate synthase inhibitors: Structure-activity relationship and effects on ether lipids and epithelial-mesenchymal transition in cancer cells” (Eur J Med Chem, 2019).
Blank lines part the entries; values can stand above or below the compound they belong to. Calls of active or inactive are those of the source. The calls are words filed in the database; no cut-off is given here.

Assays:
[1] = molecular target: Alkyldihydroxyacetonephosphate synthase, peroxisomal (Homo sapiens) (UniProt O00116); experiment: Binding affinity to AGPS (unknown origin) assessed as change in melting temperature at 180 uM by ThermoFAD assay
Outline: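 ThermoFAD: 5 µM Cavia porcellus AGPS with 180 µM compound in 50 mM HEPES pH 7.5, 50 mM NaCl, 5% glycerol; heated 25–70 °C, FAD fluorescence read every 0.2 °C (excitation 485 nm) to give unfolding temperature shift; triplicate, SD within ±0.5 °C.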

[2] = molecular target: Alkyldihydroxyacetonephosphate synthase, peroxisomal (Homo sapiens) (UniProt O00116); experiment: Inhibition of AGPS (unknown origin) using palmitoyl-DHAP as substrate in presence of [1-14C]hexadecanol by radioactivity based enzymatic assay
PC-3 [3] = experiment: Modulation of epithelial-mesenchymal transition in human PC3 cells assessed as down regulation of MMP2 mRNA expression at 50 to 100 uM after 24 hrs by qRT-PCR analysis; format: functional, cell-based
Outline: (§1)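 PC-3 and MDA-MB-231 cells in DMEM/10% FBS treated 24 h at 50 and 100 µM, DMSO vehicle as control; E-cadherin, Snail and MMP2 transcripts quantified by RT-PCR; mean of at least four independent experiments.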

MDA-MB-231 [4] = experiment: Modulation of epithelial-mesenchymal transition in human MDA-MB-231 cells assessed as down regulation of snail mRNA expression at 50 to 100 uM after 24 hrs by qRT-PCR analysis; format: functional, cell-based; outline: as §1
PC-3 [5] = experiment: Modulation of epithelial-mesenchymal transition in human PC3 cells assessed as upregulation of E-cadherin mRNA expression at 50 to 100 uM after 24 hrs by qRT-PCR analysis; format: functional, cell-based; outline: as §1
MDA-MB-231 [6] = experiment: Modulation of epithelial-mesenchymal transition in human MDA-MB-231 cells assessed as upregulation of E-cadherin mRNA expression at 50 to 100 uM after 24 hrs by qRT-PCR analysis; format: functional, cell-based; outline: as §1
MDA-MB-231 [7] = experiment: Modulation of epithelial-mesenchymal transition in human MDA-MB-231 cells assessed as down regulation of MMP2 mRNA expression at 50 to 100 uM after 24 hrs by qRT-PCR analysis; format: functional, cell-based; outline: as §1
PC-3 [8] = experiment: Modulation of epithelial-mesenchymal transition in human PC3 cells assessed as down regulation of snail mRNA expression at 50 to 100 uM after 24 hrs by qRT-PCR analysis; format: functional, cell-based; outline: as §1
MDA-MB-231 [9] = experiment: Antiproliferative activity against human MDA-MB-231 cells at 250 uM after 24 hrs by MTS assay; format: functional, cell-based
Outline: (§2)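 Cells seeded at 20x10^3 per well; compound added 24 h later at 50, 100 or 250 µM; after further 24 h MTS reagent added and absorbance read at 490 nm; PC-3 and MDA-MB-231 in DMEM, MeT5A in M199, each with 10% FBS, 37 °C, 5% CO2; three independent experiments, 8 measurements total, mean ± SEM.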

PC-3 [10] = experiment: Antiproliferative activity against human PC3 cells at 100 uM after 24 hrs by MTS assay; format: functional, cell-based; outline: as §2
MDA-MB-231 [11] = experiment: Modulation of epithelial-mesenchymal transition in human MDA-MB-231 cells transfected with AGPS-siRNA assessed as down regulation of MMP2 mRNA expression at 100 uM after 24 hrs by qRT-PCR analysis; format: functional, cell-based
Outline: (§3)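 MDA-MB-231 cells transfected with AGPS siRNAs (100 pmol total, RNAiMAX) or scramble; 24 h later given compound at 100 µM final or DMSO without detaching, harvested 24 h after that; AGPS, E-cadherin, Snail and MMP2 transcripts by RT-PCR; mean of five independent experiments.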

MDA-MB-231 [12] = experiment: Antiproliferative activity against human MDA-MB-231 cells at 100 uM after 24 hrs by MTS assay; format: functional, cell-based; outline: as §2
MDA-MB-231 [13] = experiment: Modulation of epithelial-mesenchymal transition in human MDA-MB-231 cells transfected with AGPS-siRNA assessed as upregulation of E-cadherin mRNA expression at 100 uM after 24 hrs by qRT-PCR analysis; format: functional, cell-based; outline: as §3
PC-3 [14] = experiment: Antiproliferative activity against human PC3 cells at 250 uM after 24 hrs by MTS assay; format: functional, cell-based; outline: as §2
MDA-MB-231 [15] = experiment: Modulation of epithelial-mesenchymal transition in human MDA-MB-231 cells transfected with AGPS-siRNA assessed as down regulation of snail mRNA expression at 100 uM after 24 hrs by qRT-PCR analysis; format: functional, cell-based; outline: as §3
[16] = Antimigratory activity in human 231MFP cells at 500 uM after 8 hrs by transwell assay relative to control; format: functional
[17] = Reduction in cell migration rate in human 231MFP cells; format: functional; design: scale not given: the % may be the effect or the level left
[18] = Reduction in cell survival in human 231MFP cells; format: functional
[19] = Antimigratory activity in human 231MFP cells at 500 uM after 6 hrs by transwell assay relative to control; format: functional
Outline: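 Transwell chambers coated with collagen; 231MFP cells preincubated with compound or DMSO vehicle before seeding into serum-free migration assay; migration rate read after 6 h versus vehicle control; mean ± SD, n = 3–4 per group.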

[20] = Cytotoxicity against human MeT-5A cells at 250 uM after 24 hrs by MTS assay; format: cell-based; outline: as §2
[21] = Cytotoxicity against human 231MFP cells assessed as cell survival at 500 uM after 48 hrs by MTS assay relative to control; format: cell-based; settings: read-out: Activity
Outline: (§4)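 231MFP cells preincubated with compound (500 µM) or DMSO, then seeded into serum-free survival assay; survival read after 24 and 48 h relative to matched DMSO controls.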

[22] = Down regulation of phospholipids in human 231MFP cells at 500 uM after 24 hrs by LC-MS/MS analysis relative to control; format: functional
Outline: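 231MFP cells kept serum-free 24 h, then treated 24 h at 500 µM versus DMSO; lipids extracted in chloroform/methanol/PBS (2:1:1) with C12:0 dodecylglycerol and pentadecanoic acid internal standards; reverse-phase C5 LC, ESI triple-quadrupole MS/MS with SRM quantitation; mean ± SD.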

[23] = Cytotoxicity against human MeT-5A cells at 100 uM after 24 hrs by MTS assay; format: cell-based; outline: as §2
[24] = Cytotoxicity against human 231MFP cells assessed as cell survival at 500 uM after 24 hrs by MTS assay relative to control; format: cell-based; settings: read-out: Activity; outline: as §4

Sequence of Alkyldihydroxyacetonephosphate synthase, peroxisomal (Homo sapiens) (O00116 whole entry): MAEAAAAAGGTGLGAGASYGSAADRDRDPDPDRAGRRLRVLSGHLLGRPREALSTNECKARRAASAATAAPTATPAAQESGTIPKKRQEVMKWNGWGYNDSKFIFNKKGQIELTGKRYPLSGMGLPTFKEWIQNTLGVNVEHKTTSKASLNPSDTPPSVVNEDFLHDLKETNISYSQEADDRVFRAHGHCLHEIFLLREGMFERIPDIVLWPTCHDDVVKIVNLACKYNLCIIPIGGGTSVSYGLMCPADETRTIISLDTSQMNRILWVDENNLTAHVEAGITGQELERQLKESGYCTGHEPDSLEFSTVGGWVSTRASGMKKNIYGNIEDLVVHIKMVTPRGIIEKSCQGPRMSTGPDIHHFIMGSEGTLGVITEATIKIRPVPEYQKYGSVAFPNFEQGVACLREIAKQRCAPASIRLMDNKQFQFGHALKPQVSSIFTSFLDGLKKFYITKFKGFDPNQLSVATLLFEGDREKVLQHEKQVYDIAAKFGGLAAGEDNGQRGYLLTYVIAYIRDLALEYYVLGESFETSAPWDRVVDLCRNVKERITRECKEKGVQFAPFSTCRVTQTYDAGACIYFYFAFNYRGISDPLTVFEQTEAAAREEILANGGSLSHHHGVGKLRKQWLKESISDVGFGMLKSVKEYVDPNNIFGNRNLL

Structure (SMILES): CC(CC(=O)NCc1ccc2[nH]c(=O)[nH]c2c1)c1ccc(F)cc1 (stereo unspecified)
ΔTm [1]: 4 °C

Structure (SMILES): C/C(=C\C(=O)NCc1ccc2[nH]c(=O)[nH]c2c1)c1ccccc1F
ΔTm [1]: 0 °C

Structure (SMILES): O=C(/C=C/c1ccccc1F)NCc1ccc2[nH]c(=O)[nH]c2c1
ΔTm [1]: 0 °C

Structure (SMILES): Cc1ccccc1C(C)CC(=O)NCc1ccc2[nH]c(=O)[nH]c2c1 (stereo unspecified)
ΔTm [1]: 3 °C

Structure (SMILES): CC(Cc1ccccc1F)C(=O)NCc1ccc2[nH]c(=O)[nH]c2c1 (stereo unspecified)
ΔTm [1]: 3 °C

Structure (SMILES): O=C(CCc1ccccc1F)NCc1ccc2[nH]c(=O)[nH]c2c1
ΔTm [1]: 0 °C

Structure (SMILES): CCC(CC(=O)NCc1ccc2[nH]c(=O)[nH]c2c1)c1ccccc1F (stereo unspecified)
ΔTm [1]: 1 °C

Structure (SMILES): CC(CC(=O)NCc1ccc2[nH]cnc2c1)c1c(F)cccc1F (stereo unspecified)
Activity (PC-3 [3]): inactive
ΔTm [1]: 0 °C
Activity (MDA-MB-231 [4]): inactive
inhibition [2]: inactive
Activity (PC-3 [5]): inactive
Activity (MDA-MB-231 [6]): inactive
Activity (MDA-MB-231 [7]): inactive
Activity (PC-3 [8]): inactive

Structure (SMILES): C/C(=C\c1ccccc1F)C(=O)NCc1ccc2[nH]c(=O)[nH]c2c1
ΔTm [1]: 2 °C

Structure (SMILES): CC(CC(=O)NCc1ccc2[nH]c(=O)[nH]c2c1)c1ccccc1 (stereo unspecified)
ΔTm [1]: 1.5 °C

Structure (SMILES): O=C(CC(c1ccccc1)c1ccccc1F)NCc1ccc2[nH]c(=O)[nH]c2c1 (stereo unspecified)
ΔTm [1]: 0 °C
inhibition [2]: inactive

Structure (SMILES): COc1ccccc1C(C)CC(=O)NCc1ccc2[nH]c(=O)[nH]c2c1 (stereo unspecified)
ΔTm [1]: 0 °C

Structure (SMILES): CC(CC(=O)NCc1ccc2[nH]c(=O)[nH]c2c1)c1c(F)cccc1F (stereo in doubt; 2i) [listing 2 of 2 here]
Activity [19]: 78%
Activity [20]: Non-Toxic
viability at 48 h, 500 µM [21]: 57%
Activity [22]: 50 - 70%
Activity [23]: Non-Toxic
viability at 24 h, 500 µM [24]: 44%

Structure (SMILES): CC(CC(=O)NCc1ccc2[nH]c(=O)[nH]c2c1)c1ccccc1Cl (stereo unspecified)
ΔTm [1]: 3.5 °C

Structure (SMILES): CC(CC(=O)NCc1ccc2[nH]c(=O)[nH]c2c1)c1ccccc1Br (stereo unspecified)
ΔTm [1]: 3.5 °C

Further lines, with some results ahead:

ΔTm [1]: 0 °C
Structure (SMILES): CC(CC(=O)Nc1ccc2[nH]c(=O)[nH]c2c1)c1c(F)cccc1F (stereo unspecified)

ΔTm [1]: 1 °C
inhibition [2]: inactive
Structure (SMILES): CC(C(=O)NCc1ccc2[nH]c(=O)[nH]c2c1)c1c(F)cccc1F (stereo unspecified)

ΔTm [1]: 3 °C
Structure (SMILES): CC(CC(=O)NCc1ccc2[nH]c(=O)[nH]c2c1)c1cccc(F)c1 (stereo unspecified)

ΔTm [1]: 3 °C
Structure (SMILES): C[C@H](CC(=O)NCc1ccc2[nH]c(=O)[nH]c2c1)c1c(F)cccc1F

ΔTm [1]: 3.5 °C
Structure (SMILES): CC(CC(=O)NCc1ccc2[nH]c(=O)[nH]c2c1)c1ccc(F)cc1F (stereo unspecified)

ΔTm [1]: 5 °C
inhibition [2]: Active
Structure (SMILES): CC(CC(=O)NCc1ccc2[nH]c(=O)[nH]c2c1)c1c(F)cccc1F (stereo in doubt; 2i) [listing 1 of 2 here]
Activity (MDA-MB-231 [9]): Active
Activity (PC-3 [3]): Active
Activity (MDA-MB-231 [4]): Active
Activity (PC-3 [10]): inactive
Activity (MDA-MB-231 [11]): Active
Activity (PC-3 [5]): Active
Activity (MDA-MB-231 [12]): inactive
Activity (MDA-MB-231 [13]): Active
Activity (MDA-MB-231 [6]): Active
Activity (MDA-MB-231 [7]): Active
Activity (PC-3 [14]): Active
Activity (PC-3 [8]): Active
Activity (MDA-MB-231 [15]): Active

ΔTm [1]: 0 °C
Structure (SMILES): CC(CC(=O)NCc1ccc2ncc(=O)[nH]c2c1)c1c(F)cccc1F (stereo unspecified)

ΔTm [1]: 6 °C
Structure (SMILES): CC(CC(=O)NCc1ccc2[nH]c(=O)[nH]c2c1)c1c(F)cccc1F (single isomer, unassigned; (+))

ΔTm [1]: 3.5 °C
Structure (SMILES): CC(CC(=O)NCc1ccc2[nH]c(=O)[nH]c2c1)c1ccccc1F (stereo unspecified)
Activity (PC-3 [3]): Active
Activity (MDA-MB-231 [4]): Active
Activity (PC-3 [5]): Active
Activity (MDA-MB-231 [6]): Active
Activity (MDA-MB-231 [7]): Active
Activity [16]: 48%
Activity [17]: 48%
Activity [18]: 50%
Activity (PC-3 [8]): Active
